Results as given in ChEMBL document CHEMBL4354812, “N-Benzyl/Aryl Substituted Tryptanthrin as Dual Inhibitors of Indoleamine 2,3-Dioxygenase and Tryptophan 2,3-Dioxygenase” (J Med Chem, 2019).
pIC50, pKi: −log10 of the molar value. Active and inactive are the calls of the source. The rule behind the calls is not given here.

Key:
[1] = target: T1, Tryptophan 2,3-dioxygenase (Homo sapiens, UniProt P48775); assay: Inhibition of human TDO transfected in HEK293 cells assessed as reduction in kynurenine production using L-tryptophan as substrate incubated for 12 hrs; assay type: cell-based
Outline: (§1)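 U87 MG cells (hIDO2) or HEK293 cells (hTDO) were transiently transfected at 80% confluence, with empty vector as control. After 18 h, cells were seeded 2.5 × 10⁴/well in medium with 200 μM L-Trp. Compound serial dilutions were added after a further 6 h (IDO2) or 12 h (TDO). Reactions were stopped 24 h (IDO2) or 8 h (TDO) later with TCA, heated 65 °C 15 min, and Kyn read with DMAB at 492 nm. IC50 by nonlinear regression.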
Target sequence in this assay (P48775 whole entry): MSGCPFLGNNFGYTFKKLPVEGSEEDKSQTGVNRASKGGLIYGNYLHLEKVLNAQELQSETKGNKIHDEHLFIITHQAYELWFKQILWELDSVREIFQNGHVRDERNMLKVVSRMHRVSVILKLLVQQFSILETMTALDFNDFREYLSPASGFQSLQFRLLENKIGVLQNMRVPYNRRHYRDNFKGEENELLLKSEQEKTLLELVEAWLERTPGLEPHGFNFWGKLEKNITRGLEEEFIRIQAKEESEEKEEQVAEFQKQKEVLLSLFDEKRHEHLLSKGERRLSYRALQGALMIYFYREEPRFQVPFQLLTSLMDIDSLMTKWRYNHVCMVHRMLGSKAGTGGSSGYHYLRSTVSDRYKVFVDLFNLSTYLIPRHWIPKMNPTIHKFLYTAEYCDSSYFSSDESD

[2] = target: T1, Tryptophan 2,3-dioxygenase; assay: Uncompetitive inhibition of recombinant human TDO expressed in Escherichia coli BL21 (DE3) assessed as assessed as inhibition constant using varying concentration of L-tryptophan as substrate by Dixon plot analysis
Outline: (§2)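 Enzymatic assays of the kynurenine-forming reaction were run with varying L-Trp. Ki was derived by plotting [S]/V against inhibitor concentration [I], with inhibition type assigned from the graphical pattern.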
Target sequence in this assay (P48775 whole entry): as above

[3] = target: T2, Indoleamine 2,3-dioxygenase 2 (Homo sapiens, UniProt Q6ZQW0); assay: Inhibition of human IDO2 transfected in human U87MG cells assessed as reduction in kynurenine production using L-tryptophan as substrate incubated with for 6 hrs; assay type: cell-based; outline: as §1
T2 sequence (Q6ZQW0 whole entry): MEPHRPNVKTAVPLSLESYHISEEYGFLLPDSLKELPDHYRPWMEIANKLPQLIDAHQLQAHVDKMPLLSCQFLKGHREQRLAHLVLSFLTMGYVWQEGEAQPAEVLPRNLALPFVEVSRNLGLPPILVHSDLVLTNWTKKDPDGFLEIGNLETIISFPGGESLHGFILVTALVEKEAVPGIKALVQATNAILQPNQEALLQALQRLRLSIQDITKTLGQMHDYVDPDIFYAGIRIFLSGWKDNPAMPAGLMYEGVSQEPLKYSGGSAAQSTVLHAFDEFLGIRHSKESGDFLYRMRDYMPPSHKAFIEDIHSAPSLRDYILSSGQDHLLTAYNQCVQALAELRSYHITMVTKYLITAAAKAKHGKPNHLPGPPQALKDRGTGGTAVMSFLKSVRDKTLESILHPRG

[4] = target: T3, Indoleamine 2,3-dioxygenase 1 (Homo sapiens, UniProt P14902); assay: Uncompetitive inhibition of recombinant human IDO1 expressed in Escherichia coli BL21 cells assessed inhibition constant using varying concentration of L-tryptophan as substrate by Dixon plot analysis; settings: for pKi: read-out: Ki; outline: as §2
Target sequence in this assay (P14902 whole entry): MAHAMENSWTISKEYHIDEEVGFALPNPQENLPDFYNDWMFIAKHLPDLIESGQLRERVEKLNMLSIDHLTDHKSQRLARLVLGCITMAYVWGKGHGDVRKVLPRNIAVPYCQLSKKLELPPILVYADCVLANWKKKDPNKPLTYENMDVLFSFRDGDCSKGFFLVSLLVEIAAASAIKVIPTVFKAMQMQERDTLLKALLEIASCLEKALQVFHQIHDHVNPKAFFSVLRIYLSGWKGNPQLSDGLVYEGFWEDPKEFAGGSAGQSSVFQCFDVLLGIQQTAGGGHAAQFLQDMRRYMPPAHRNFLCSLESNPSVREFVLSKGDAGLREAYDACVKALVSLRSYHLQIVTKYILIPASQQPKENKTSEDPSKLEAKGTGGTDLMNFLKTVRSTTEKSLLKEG

[5] = target: T3, Indoleamine 2,3-dioxygenase 1; assay: Inhibition of IDO1 in IFN-gamma stimulated human HeLa cells assessed as reduction in kynurenine production incubated for 18 hrs; assay type: cell-based; settings: for pIC50: read-out: IC50
Outline: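 HeLa cells were seeded 25 000/well overnight, then exposed to inhibitor dilutions with 100 ng/mL human IFN-γ (final) for 18 h at 37 °C. Medium was treated with TCA at 50 °C for 30 min to hydrolyze NFK to Kyn. Kyn was read with 2% DMAB at 492 nm. IC50 by nonlinear regression.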
Target sequence in this assay (P14902 whole entry): as above

[6] = target: T2, Indoleamine 2,3-dioxygenase 2; assay: Inhibition of C-terminal His6-tagged human IDO2 (14 to 420 residues) expressed in Escherichia coli BL21 (DE3) assessed as reduction in conversion of L-tryptophan to N-formyl kynurenine using L-tryptophan as substrate after 30 mins by methylene blue dye based microplate reader analysis
Outline: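 Recombinant enzyme with L-Trp substrate, ascorbic acid 40 mM, methylene blue 20 μM and catalase 200 μg/mL in potassium phosphate buffer. Conditions were pH 7.0 with 400 μM L-Trp for TDO, and pH 7.5 with 30 mM L-Trp for IDO2. Reaction ran 30 min at 37 °C, stopped with TCA, heated 65 °C 15 min. Kyn detected with DMAB at 492 nm. IC50 by nonlinear regression.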

[7] = target: T1, Tryptophan 2,3-dioxygenase; assay: Inhibition of recombinant human TDO expressed in Escherichia coli BL21 (DE3) assessed as reduction in conversion of L-tryptophan to N-formyl kynurenine using L-tryptophan as substrate after 30 mins by methylene blue assay
Target sequence in this assay (P48775 whole entry): as the sequence (P48775 whole entry) above

[8] = target: T2, Indoleamine 2,3-dioxygenase 2; assay: Noncompetitive inhibition of C-terminal His6-tagged human IDO2 (14 to 420 residues) expressed in Escherichia coli BL21 (DE3) assessed as inhibition constant using varying concentration of L-tryptophan as substrate by Dixon plot analysis; outline: as §2
[9] = target: T2, Indoleamine 2,3-dioxygenase 2; assay: Uncompetitive inhibition of C-terminal His6-tagged human IDO2 (14 to 420 residues) expressed in Escherichia coli BL21 (DE3) assessed as inhibition constant using varying concentration of L-tryptophan as substrate by Dixon plot analysis; outline: as §2
[10] = target: T1, Tryptophan 2,3-dioxygenase; assay: Mixed uncompetitive inhibition of recombinant human TDO expressed in Escherichia coli BL21 (DE3) assessed as inhibition constant using varying concentration of L-tryptophan as substrate by Dixon plot analysis; outline: as §2
Target sequence in this assay (P48775 whole entry): as above

[11] = target: T3, Indoleamine 2,3-dioxygenase 1; assay: Competitive inhibition of recombinant human IDO1 expressed in Escherichia coli BL21 cells assessed as apparent inhibition constant using varying concentration of L-tryptophan as substrate by Dixon plot analysis
Target sequence in this assay (P14902 whole entry): as the sequence (P14902 whole entry) above

[12] = target: T3, Indoleamine 2,3-dioxygenase 1; assay: Inhibition of recombinant human IDO1 expressed in Escherichia coli BL21 cells assessed as reduction in conversion of L-tryptophan to N-formyl kynurenine using L-tryptophan as substrate after 30 mins by methylene blue dye based microplate reader analysis
Target sequence in this assay (P14902 whole entry): as above

[13] = target: T3, Indoleamine 2,3-dioxygenase 1; assay: Noncompetitive inhibition of recombinant human IDO1 expressed in Escherichia coli BL21 cells assessed inhibition constant using varying concentration of L-tryptophan as substrate by Dixon plot analysis; outline: as §2
Target sequence in this assay (P14902 whole entry): as above

[14] = target: T1, Tryptophan 2,3-dioxygenase; assay: Binding affinity to human TDO at 200 uM by STD NMR spectrometry analysis
Target sequence in this assay (P48775 whole entry, looked up): as the sequence (P48775 whole entry) above

Homo sapiens = species on record: Homo sapiens; assay: Inhibition of IDO1/TDO in IFNgamma-treated human HeLa cells assessed as T cell proliferation at 1 uM measured after 2 days in presence of IL-2, anti-CD3 and IFN-gamma by CFSE dye based flow cytometry analysis (reference value: 11.7 %); design: scale not given: the % may be the effect or the level left
Outline: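 CFSE-labelled human PBMC lymphocytes (1 × 10⁶/well) were cocultured with HeLa cells (2 × 10⁵/well), a 5:1 ratio, in 150 U/mL IL-2, 100 ng/mL anti-CD3 and 60 ng/mL IFN-γ. Compound was tested at 40 nM, 200 nM, 500 nM or 1 μM. Proliferation was read by flow cytometry after 2 days, three independent experiments.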

[15] = test system: Lewis lung carcinoma cell line; assay: Antitumor activity against mouse LLC cells implanted in C57BL/6 mouse assessed as reduction in tumor volume at 100 mg/kg, po qd administered for 2 weeks and measured at 2 days interval during compound dosing relative to control; assay type: functional; design: scale not given: the % may be the effect or the level left
Outline: (§3)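 Tumor cells (LLC, or H22 ascites cells after two intraperitoneal passages in Kunming mice) injected sc into the right forelimb at 2 × 10⁶ per mouse, in female 6–8-week C57BL/6 or Kunming mice. Oral dosing once daily began at 5 mm tumor diameter and continued 2 weeks. Vehicle was 0.5% CMC-Na. Volume was read by caliper every 2 days as long × short²/2. Tumors were weighed at sacrifice. n = 9–10/group.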

[16] = target: T4, Indoleamine 2,3-dioxygenase 2 (Homo sapiens) (UniProt Q6ZQW0); assay: Binding affinity to human IDO2 assessed as change in spectral signal at 200 uM by CPMG NMR spectrometry analysis
T4 sequence (whole entry): T2 sequence (Q6ZQW0 whole entry)

H22 [17] = assay: Antitumor activity against mouse H22 cells implanted in Kunming mouse assessed as reduction in tumor volume at 100 mg/kg, po qd administered for 2 weeks and measured at 2 days interval during compound dosing relative to control; assay type: functional; design: scale not given: the % may be the effect or the level left
Outline: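 H22 ascites cells (2 × 10⁶/mouse) passaged twice intraperitoneally in Kunming mice, diluted in saline, then implanted sc into the right forelimb (2 × 10⁶ cells). Therapy began once the tumor reached 5 mm diameter: oral dosing once daily in 0.5% CMC-Na, vehicle controls, for 2 weeks. Calipers every 2 days; volume = long × short²/2. n = 9−10 mice/group.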

Mus musculus [18] = assay: In vivo blockade of kynurenine pathway in Kunming mouse implanted with mouse H22 cells assessed as increase in tryptophan level in serum at 100 mg/kg, po qd for 2 weeks by HPLC analysis; assay type: functional, organism-based
Outline: (§4)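 H22 tumor-bearing Kunming mice received oral dosing once daily in 0.5% CMC-Na for 2 weeks. Serum Trp and Kyn were measured by HPLC on a C18 column with 15 mM sodium acetate (pH 3.6) containing 4% acetonitrile, UV detection at 280 and 360 nm. Kyn/Trp ratio calculated. n = 9–10/group.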

H22 [19] = assay: Antitumor activity against mouse H22 cells implanted in Kunming mouse assessed as reduction in tumor weight at 100 mg/kg, po qd administered for 2 weeks and measured post-treatment; assay type: functional, organism-based; outline: as §3
Mus musculus [20] = assay: In vivo blockade of kynurenine pathway in Kunming mouse implanted with mouse H22 cells assessed as decrease in kynurenine level in serum at 100 mg/kg, po qd for 2 weeks by HPLC analysis; assay type: functional, organism-based; outline: as §4
[21] = target: T1, Tryptophan 2,3-dioxygenase; assay: Binding affinity to human TDO assessed as change in spectral signal at 200 uM by CPMG NMR spectrometry analysis
Target sequence in this assay (P48775 whole entry, looked up): as the sequence (P48775 whole entry) above

[22] = test system: Lewis lung carcinoma cell line; assay: Antitumor activity against mouse LLC cells implanted in C57BL/6 mouse assessed as reduction in tumor weight at 100 mg/kg, po qd administered for 2 weeks and measured post-treatment; assay type: functional, organism-based; outline: as §3
[23] = target: T4, Indoleamine 2,3-dioxygenase 2 (Homo sapiens); assay: Binding affinity to human IDO2 at 200 uM by STD NMR spectrometry analysis
[24] = target: T3, Indoleamine 2,3-dioxygenase 1; assay: Binding affinity to heme in human IDO1 assessed as Soret band red shift from 405 nm to […] at 375 uM and pH 6.5 under normal atmospheric condition by UV-vis spectroscopy analysis
Target sequence in this assay (P14902 whole entry, looked up): as the sequence (P14902 whole entry) above

| pIC50 [1] | pKi [2] | pIC50 [3] | pIC50 [5] | pIC50 [6] | pIC50 [7] | pKi [10] | SMILES | further results |
| --- | --- | --- | --- | --- | --- | --- | --- | --- |
| 7.15 | 6.47 |  |  |  |  |  | O=C1c2cc(F)ccc2-n2c1nc1ccc(CN3CCOCC3)cc1c2=O |  |
| 7.05 | 6.92 |  |  |  |  |  | O=C1c2cc(F)ccc2-n2c1nc1ccc(CN3CCNCC3)cc1c2=O |  |
| 7.15 |  |  |  |  |  | 6.89 | CC(C)(C)OC(=O)N1CCN(Cc2ccc3nc4n(c(=O)c3c2)-c2ccc(F)cc2C4=O)CC1 |  |
| 7.22 |  |  |  |  |  | 7.05 | CN(C)Cc1ccc2nc3n(c(=O)c2c1)-c1ccc(F)cc1C3=O |  |
| 6.60 |  | 4.10 | 5.73 | 4.33 | 5.59 | 6.77 | CN1CCN(c2ccc3nc4n(c(=O)c3c2)-c2ccc(F)cc2C4=O)CC1 | pKi ([13]; read-out: Ki): 5.16; pKi [8]: 4.70 |

Second part, the molecule before the results:

| SMILES | pIC50 [1] | pKi [2] | pIC50 [3] | pIC50 [5] | pIC50 [6] | pIC50 [7] | pKi [10] | further results |
| --- | --- | --- | --- | --- | --- | --- | --- | --- |
| CN(C)c1ccc2nc3n(c(=O)c2c1)-c1ccc(F)cc1C3=O | 6.57 | 5.91 | 4.04 | 6.23 | 4.04 | 5.42 |  | pKi [4]: 5.05; pKi [8]: 4.34 |
| NS(=O)(=O)NCCNc1nonc1C(=NO)Nc1ccc(F)c(Br)c1 [EPACADOSTAT] |  |  |  |  | 4.99 |  |  |  |
| CN1CCN(c2ccc3nc4n(c(=O)c3c2)-c2ccccc2C4=O)CC1 | 6.33 | 4.75 | 4.31 | 5.53 | 4.08 | 5.17 |  | pKi [4]: 5.12; pKi [9]: 4.31 |
| O=C1c2cc(F)ccc2-n2c1nc1ccc(N3CCNCC3)cc1c2=O | 6.54 |  | 4.75 | 6.12 | 4.38 | 5.50 | 6.17 | pKi [4]: 5.22; pKi [9]: 4.43 |
| O=C1c2cc(F)ccc2-n2c1nc1ccc(N3CCCCC3)cc1c2=O | 5.43 | 5.81 | 4.65 | 5.65 | 4.40 | 5.00 |  | pKi [4]: 5.36; pKi [9]: 4.57 |
| O=C1c2cc(F)ccc2-n2c1nc1ccc(N3CCOCC3)cc1c2=O | 6.30 | 5.63 | 4.69 |  | 4.10 | 5.19 |  | Ki [11]: Not Active; Ki [4]: Not Active; IC50 ([5]; hela): Not Active; pKi [9]: 4.41; IC50 [12]: Not Active; Ki [13]: Not Active |
| CN1CCN(Cc2ccc3nc4n(c(=O)c3c2)-c2ccccc2C4=O)CC1 | 6.74 |  |  | 6.74 |  |  | 6.38 |  |
| Cn1cc(C[C@H](N)C(=O)O)c2ccccc21 [(L)-1-METHYLTRYPTOPHAN] |  |  |  |  |  |  |  | Activity [14]: inactive; Activity (Homo sapiens): 15.8%; Activity [15]: 33.6%; Activity [16]: inactive; Activity (H22 [17]): 15.8%; Activity (Mus musculus [18]): inactive; Activity (H22 [19]): Active; Activity (Mus musculus [20]): Active; Activity [21]: inactive; Activity [22]: Active; Activity [23]: inactive |
| NS(=O)(=O)NCCNc1nonc1/C(=N/O)Nc1ccc(F)c(Br)c1 |  |  |  |  |  |  |  | Activity [24]: Active |
